The text below walks through data of ChEMBL document CHEMBL4513216, “Probing the Open Global Health Chemical Diversity Library for Multistage-Active Starting Points for Next-Generation Antimalarials” (ACS Infect Dis, 2020).

SMILES strings stand for the structures.

This series can be described thus: Toxicity liver stage against HepG2, at 10uM. The series is classed as cell-based. More on the design: test concentration 10 uM, cell line HepG2-A16-CD81EGFP. The note with it: human, HepG2-A16-CD81EGFP cells; read-out: INHIBITION
In a few lines:
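Uninfected HepG2-A16-CD81EGFP cells, 3 × 10^3 per well, 1536-well, plated on prespotted compound at 10 μM final, parasite-free screening media added to match infected plates; puromycin 10 μM positive, DMSO 0.5% negative; run in parallel with 48 h PbLuc assay at 37 °C, 5% CO2; viability by CellTiter-Glo luminescence, normalized to controls.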
For the compound `COC(=O)[C@H](C)NC(=O)CSCc1nc2sc(C(C)C)cc2c(=O)[nH]1`, the cytotoxicity at 10 µM was 2.87%.
For the compound `Cc1nn2c(-c3cnn(C)c3)nnc2s1`, the cytotoxicity at 10 µM was -15.4%.
With `CCC(CC)CN1C[C@@H]2OCCN(Cc3cnn(C)c3)[C@@H]2C1` the figure was -144%; with `O=C(NCC1CC1)C1CN(C(=O)c2cnccn2)CC12CCOCC2` (configuration not stated), 8.27%; with `NC(=O)C1CCN(C(=O)c2cc(Br)ccc2-n2cnnn2)CC1`, 13.1%.
In the case of `Cc1noc(C)c1CCC(=O)N1CCN(CCn2cccn2)CC1`, the cytotoxicity at 10 µM was -24.2%.
Consider `Cc1noc(-c2ccc(N3CCCC(C(=O)N4CCSCC4)C3)nc2)n1` (configuration not stated), for which the cytotoxicity at 10 µM is -2.45%.
In the case of `CCN(Cc1nonc1C)C(=O)Cn1nc(C(F)(F)F)cc1C1CC1`, the cytotoxicity at 10 µM came out at 1.45%.
For the compound `Cc1nn(C)c2c(=O)n(Cc3ccccc3)nnc12`, the cytotoxicity at 10 µM came to 5.53%.
As for `Cc1cccc(-n2nnnc2C2(NCc3ccco3)CCCCC2)c1`, the cytotoxicity at 10 µM came out at 6.27%.
With `Cn1ccc(C(=O)N2CCCC2c2cc(CCO)[nH]n2)n1` (configuration not stated), the cytotoxicity at 10 µM was found to be 3.31%.
Regarding `CN(Cc1c(F)cccc1Cl)C(=O)Cn1cnc(C#N)n1`, the cytotoxicity at 10 µM was -5.5%.
In the case of `CC(C(=O)N(C)Cc1ccc(Br)o1)n1cncn1` (configuration not stated), the cytotoxicity at 10 µM came to 5.87%.
In the case of `CNC(=O)C(CC(C)C)NC(=O)c1cccc(-c2nc(C)cs2)c1` (configuration not stated), the cytotoxicity at 10 µM turned out to be 14.5%.
As to `CC(C)(NCc1cccc(C(N)=O)c1)c1ccc2c(c1)OCO2`, the cytotoxicity at 10 µM was 3.15%.
For `CNC(=O)c1cccc(CN2CCN(C3=NCC(C)(C)S3)CC2)c1`, the cytotoxicity at 10 µM is -2.37%.
With `CC(C)OCCN1CCC(Nc2ncc(Br)cn2)CC1`, the cytotoxicity at 10 µM came out at 2.83%.
For the compound `CNC(=O)N1CCOCC1c1c(C)nn(C)c1C` (configuration not stated), the cytotoxicity at 10 µM is -7.11%.
Consider `CC1CCC(NS(=O)(=O)CC(=O)NC2(C(N)=O)CCCC2)CC1` (configuration not stated), for which the cytotoxicity at 10 µM was -4.12%.
As to `Cc1cccc(OCCNC(=O)Cn2ccc(C)cc2=O)c1`, the cytotoxicity at 10 µM was -1.63%.
With `COc1ccc(CNc2nc(N3CCOCC3)ns2)cc1` the figure was -4.77%.
`NC(=O)N1CCCC1COC(=O)c1cc(F)ccc1F` (configuration not stated): the cytotoxicity at 10 µM was -0.743%.
In the case of `COCCN1CCC(NC(=O)Nc2cccc(F)c2)C1` (configuration not stated), the cytotoxicity at 10 µM is -0.898%.
As for `CCc1nc(C2CCCN(C(=O)C3=NN(C(C)C)C(=O)CC3)C2)no1` (configuration not stated), the cytotoxicity at 10 µM is -7.28%.
For the compound `CCc1nc2c(s1)C(N(C)C(=O)c1cc[nH]n1)CCC2` (configuration not stated), the cytotoxicity at 10 µM amounted to 7.76%.
The result for `Cc1cnn(C2CN(CC(O)c3ccccc3)C2)c1` (configuration not stated) reads -2.55%; that for `O=C(NCCCn1cccn1)N1CCCC1c1ccsc1` (configuration not stated), -7.86%.
In the case of `Cc1nn(C)c(C)c1C1COCCN1c1ncnc2c(C)cccc12` (configuration not stated), the cytotoxicity at 10 µM was 6.54%.
Turning to `CC(Cn1cncn1)NC(=O)Nc1ccc(COC2CCCC2)cc1` (configuration not stated), the cytotoxicity at 10 µM was -1.47%.
For `CC(C)c1ncncc1C(=O)NCCN1CCCC1`, the cytotoxicity at 10 µM is -9.91%.
The result for `CN(C)C(=O)Cn1cc(C(=O)N2CCCc3cccc(F)c32)nn1` reads 1.81%; that for `CN(Cc1ccccc1)C(=O)CCNc1ncccc1C#N`, 4.55%.
With `CC(NC(=O)NCCNc1cccc(F)c1C#N)c1nccs1` (configuration not stated) the figure was -1.84%.
As to `N#CC1(NC(=O)c2ccn(-c3ccccc3Cl)n2)CCSC1` (configuration not stated), the cytotoxicity at 10 µM worked out at 0.462%.
Consider `CC(C)COC(C)C(=O)N1CCCCC1` (configuration not stated), for which the cytotoxicity at 10 µM was -5.66%.
For `CS(=O)(=O)CCN(Cc1cccc(O)c1)C1CCC(O)CC1` (configuration not stated), the cytotoxicity at 10 µM was 5.38%.
For `CC(=O)Nc1nc(C(=O)NCCOc2cccc(F)c2)cs1`, the cytotoxicity at 10 µM turned out to be 7.9%.
For `O=C(Cn1cnnn1)Nc1ccc(F)cc1OCC1CC1`, the cytotoxicity at 10 µM came to 5.38%.
Consider `CCc1nc(CSC2CCCN(c3cnn(C)c3)C2=O)cs1` (configuration not stated), for which the cytotoxicity at 10 µM was 14.1%.
With `CCN(Cc1cccs1)C(=O)c1ccc(=O)n(C)c1`, the cytotoxicity at 10 µM is -9.56%.
`O=C(CCc1ccccc1)N1CCC(c2n[nH]c(C3CC3)n2)CC1`: the cytotoxicity at 10 µM is -5.35%.
`Cc1noc(C(C)N2CCc3[nH]c4ccc(Cl)cc4c3C2)n1` (configuration not stated): the cytotoxicity at 10 µM worked out at 1.99%.
The result for `Cc1cc(CNc2ccccc2N2CCCCC2)no1` reads -1.31%.
With `Cc1ccc(CCc2nc(C3CCOC3)no2)o1` (configuration not stated) the figure was 3.04%; with `Cc1ccc(CNC(=O)N2CCc3ccccc3C2CO)s1` (configuration not stated), 2%; with `CCC(C)NC(=O)Nc1ccc(CN2CCOC2=O)cc1` (configuration not stated), 10.5%.
As for `O=C(c1cccnc1)N1C[C@@H]2OCCN(CCN3CCCC3)[C@@H]2C1`, the cytotoxicity at 10 µM was -71.2%.
Turning to `COCCC1COC2(CCN(C(=O)Cc3ccccc3)CC2)C1` (configuration not stated), the cytotoxicity at 10 µM was -69.2%.
On to `Cn1cc(C[C@H]2[C@@H](OCC3CC3)CCN2C(=O)c2ccc[nH]2)cn1`, for which the cytotoxicity at 10 µM is -72.7%.
The result for `Cc1ccc(N2CCC3(CC2)CC(OCC(=O)N(C)C)CO3)nn1` (configuration not stated) reads -7.59%; that for `CN1CC2(CCN(C(=O)c3coc4c3C(=O)CCC4)C2)OC1=O` (configuration not stated), -2.36%; that for `Cc1cc(N2CCCN(C(=O)Cc3cc(F)cc(F)c3)CC2)ccn1`, -6.7%.
Regarding `c1ccc(CN2CCC(Cc3noc(C4CC4)n3)CC2)cc1`, the cytotoxicity at 10 µM was 5.56%.
The result for `CN1CCC(N2CCC(c3ccccc3C(=O)O)C2)CC1` (configuration not stated) reads -1.05%; that for `CCC(O)C1CCN(C(=O)Nc2nc(-c3ccccc3)ns2)CC1` (configuration not stated), -130%.
Turning to `COc1ccccc1CCC(=O)N1C[C@H](c2ccccc2)[C@@H](N)C1`, the cytotoxicity at 10 µM was -3.79%.
As to `CC(C)CN1CCC(c2nnc(CN3CCCC3)n2C2CC2)CC1`, the cytotoxicity at 10 µM is -8.85%.
With `Cc1nc(NCc2coc(-c3ccccc3)n2)cc(C2CCNCC2)n1`, the cytotoxicity at 10 µM came to 7.94%.
For `CC(C)c1noc(C2CCCN2S(=O)(=O)Cc2ccc(F)cc2)n1` (configuration not stated), the cytotoxicity at 10 µM stood at 3.88%.
With `COc1ccc2[nH]cc(CCNC(=O)C3CCCN(C(C)=O)C3)c2c1` (configuration not stated) the figure was -5.58%; with `CC(C)=CCC1(CO)CCCN(S(C)(=O)=O)C1` (configuration not stated), -5.13%.
As for `Nc1ccnc(N2CCC(CCc3ccccc3)(C(=O)O)CC2)n1`, the cytotoxicity at 10 µM is -3.65%.
On to `CNCC(=O)N[C@H]1CN(c2nc(C)c3c(n2)CCCC3)C[C@@H]1C1CC1`, for which the cytotoxicity at 10 µM came to 13.2%.
As to `Cc1ccc(C)c2c(O)cc(CNCC(N)=O)nc12`, the cytotoxicity at 10 µM was -3.35%.
With `CN(C)c1cncc(-c2ccnc3c2ccn3C)n1`, the cytotoxicity at 10 µM is 5.51%.
Turning to `CN1C(=O)C2(CCCN(C(=O)c3ccc(=O)n(C)n3)C2)c2ccccc21` (configuration not stated), the cytotoxicity at 10 µM came to 4.65%.
The result for `Cc1noc(CN(C)c2nc(-c3ccco3)nc3c2CCN(C)CC3)n1` reads -0.0198%.
For the compound `COc1cccc(OCC2CCCN(C(=O)Cc3cccc(O)c3)C2)c1` (configuration not stated), the cytotoxicity at 10 µM is -18.9%.
The result for `Cc1ccc(C)c2c(O)cc(CNCc3ccc(S(N)(=O)=O)cc3)nc12` reads -9.06%; that for `O=C(CN1CC(n2cccn2)C1)NCCCN1CCCC1=O`, -29.9%; that for `CC(C)c1ncc2c(n1)CN(Cc1nc(-c3ccccn3)no1)CC2`, 1.59%.
With `CCc1ncc2c(n1)CN(Cc1nc(-c3cccs3)no1)CC2` the figure was -7.82%; with `Cn1ccc(C(=O)N2CCN(c3nccs3)CC2)cc1=O`, -18.1%.
As to `Cn1cc(C(=O)N2CCN(c3ncccn3)CC2)ccc1=O`, the cytotoxicity at 10 µM was -7.82%.
For `CCOc1ccccc1CNCC1CCN(CC(C)O)CC1` (configuration not stated), the cytotoxicity at 10 µM was -9.04%.
On to `Cc1cccc(NC2CCN(C(=O)Nc3cn[nH]c3)CC2)n1`, for which the cytotoxicity at 10 µM was -26.7%.
For the compound `CN(Cc1nc2ccccc2o1)C1CCCN(c2cccnn2)C1` (configuration not stated), the cytotoxicity at 10 µM is -9.43%.
Turning to `CCn1cnnc1CNC(=O)NC(C)c1ccc(Cl)s1` (configuration not stated), the cytotoxicity at 10 µM was -23.1%.
For `CC(O)CN1CCC(CNCc2ccc(C(N)=O)cc2)CC1` (configuration not stated), the cytotoxicity at 10 µM is -9.83%.
For the compound `CCOc1ccccc1OC1CCN(C(=O)c2cc[nH]n2)CC1`, the cytotoxicity at 10 µM is -4.53%.
With `COc1ccc2c(c1)CCCN2Cc1nc2c(cnn2C)c(=O)[nH]1`, the cytotoxicity at 10 µM was -3.3%.
With `Cc1cccc(C2(NC(=O)CCN3C(=O)CCC3=O)CCCC2)c1` the figure was -17.4%.
With `CN(C)C(=O)[C@H]1C[C@H]2OCC[C@H]2N(Cc2ccc3c(c2)OCO3)C1` the figure was -71.3%.
Turning to `O=C(NCc1ccco1)[C@@]12CCO[C@@H]1CCN(C1CCC1)C2`, the cytotoxicity at 10 µM was 12.3%.
With `CN(C)Cc1cn2c(n1)CN(CC1CCCC1)CC2` the figure was -149%; with `CN(C)CCN1CC[C@@H]2O[C@@H](COCC(=O)N3CCCC3)CC[C@@H]21`, -1.78%.
As to `Cc1cccc(CN2C[C@H](OCc3csc(C)n3)[C@H]3COC[C@H]32)n1`, the cytotoxicity at 10 µM came out at 3.22%.
`Cc1noc(C)c1CN1CCN(Cc2ccncc2)c2ncccc2C1`: the cytotoxicity at 10 µM is 5.51%.
Turning to `c1cn2c(n1)CN(C1CCOCC1)CC(CN1CCCC1)C2` (configuration not stated), the cytotoxicity at 10 µM is -0.123%.
For the compound `O=C(c1ccco1)N1CCc2ncnc(Oc3cccnc3)c2CC1`, the cytotoxicity at 10 µM was -2.86%.
As to `Cc1noc([C@@H]2C[C@H]3CN(C(=O)C4CCN(C)CC4)C[C@H]3O2)n1`, the cytotoxicity at 10 µM is -71.2%.
With `CCOC1CC2(CCN(Cc3cccn3C)CC2)C1` the figure was -149%; with `COc1ccc(CN2CCC[C@@H]3CN(C(=O)c4ccco4)C[C@@H]32)cc1`, 1.44%; with `COCC(=O)N1CCc2c(nnn2C)C1COCCN1CCCC1` (configuration not stated), 11.6%.
For the compound `COCC(=O)N1C[C@H]2CN(Cc3csc(C)n3)C(=O)[C@H]2C1`, the cytotoxicity at 10 µM is -77.2%.
With `Cn1cc(CN2CCC3(CCCN3Cc3cccnc3)CC2)cn1` the figure was 2.43%; with `CC1CCN(c2nc3cn(Cc4cccc(F)c4)c(=O)c-3c[nH]2)CC1`, 4.52%.
